# ChEMBL document CHEMBL1127852, “Synthesis and antibacterial activity of thiazolopyrazine-incorporated tetracyclic quinolone antibacterial agents. 2” (1994)
# Assays:
# Assay type in all cases: functional
# [1] = tested on: Staphylococcus epidermidis; assay: Compound was tested for its minimal inhibitory constant against Gram-positive microorganism Staphylococcus epidermidis IAM 1296 (Se)
# Method in brief: (§1)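 Serial 2-fold agar dilution on Sensitivity Test agar, inoculum approximately 10^6 CFU/mL, incubated 37 °C for 18 h. MIC taken as lowest concentration preventing visible growth. Values are means of duplicate or triplicate experiments.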
# Escherichia coli [2] = assay: Compound was tested for its minimal inhibitory constant against Gram-negative microorganism Escherichia coli NIHJ JC-2 (Ec(N)); method in brief: as §1
# Pseudomonas aeruginosa [3] = assay: Compound was tested for its minimal inhibitory constant against Gram-negative microorganism Pseudomonas aeruginosa E-2 (Pa(E)); method in brief: as §1
# Micrococcus luteus = assay: Compound was tested for its minimal inhibitory constant against Gram-positive microorganism Micrococcus luteus ATCC 9341 (MI); method in brief: as §1
# Staphylococcus aureus [4] = assay: Tested for in vitro for antibacterial activity against 16 clinical isolated of methicillin-resistant Staphylococcus aureus
# Method in brief: (§2)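 Serial 2-fold agar dilution in Sensitivity Test agar, following the standard method. Clinical MRSA isolates collected in Japan in 1988 and 1989. Inoculum about 10^6 CFU/mL. Plates incubated at 37 °C for 18 h. MIC taken as the lowest concentration that prevented visible growth.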
# Pseudomonas aeruginosa [5] = assay: Compound was tested for its minimal inhibitory constant against Gram-negative microorganism Pseudomonas aeruginosa IFO 3445 (Pa(I)); method in brief: as §1
# Staphylococcus aureus [6] = assay: Compound was tested for its minimal inhibitory constant against Gram-positive microorganism Staphylococcus aureus IID 803 (Sa(I)); method in brief: as §1
# Escherichia coli [7] = assay: Compound was tested for its minimal inhibitory constant against Gram-negative microorganism Escherichia coli KC-14 (Ec(K)); method in brief: as §1
# Staphylococcus aureus [8] = assay: Compound was tested for its minimal inhibitory constant against Gram-positive microorganism Staphylococcus aureus FDA 209P JC-1 (Sa(F)); method in brief: as §1
# Enterococcus faecalis = assay: Compound was tested for its minimal inhibitory constant against Gram-positive microorganism Enterococcus faecalis IID682 (Ef); method in brief: as §1
# Mus musculus [9] = assay: Compound was tested for oral efficacy on systemic infections on mice by peroral administration
# Method in brief: (§3)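 Mouse protection against S. aureus IID 803: groups of five male ddY mice (25–28 g) infected i.p. with 0.5 mL bacterial dilution at 100 or 200 times the 50% lethal dose; compound suspended in 1% aqueous gum arabic, given orally 1 h postinfection. Survival scored after 1 week; ED50 with 95% confidence limits by Weil method.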
# Klebsiella pneumoniae = assay: Compound was tested for its minimal inhibitory constant against Gram-negative microorganism Klebsiella pneumoniae B54 (Kp); method in brief: as §1
# Mus musculus [10] = assay: Compound was tested for Therapeutic effects on systemic infections on mice by peroral administration; settings: po; method in brief: as §3
# Staphylococcus aureus [11] = assay: Tested for in vitro for antibacterial activity against 16 clinical isolated of methicillin-resistant Staphylococcus aureus, range of Minimal inhibitory activity value for isolates; method in brief: as §2
SMILES,MIC [1],MIC (Escherichia coli [2]),MIC (Pseudomonas aeruginosa [3]),MIC (Micrococcus luteus),MIC (Staphylococcus aureus [4]),MIC50 (Staphylococcus aureus [4]),MIC90 (Staphylococcus aureus [4]),MIC (Pseudomonas aeruginosa [5]),MIC (Staphylococcus aureus [6]),MIC (Escherichia coli [7]),MIC (Staphylococcus aureus [8]),MIC (Enterococcus faecalis),ED50 (Mus musculus [9]),MIC (Klebsiella pneumoniae),ED50 (Mus musculus [10]),MIC (Staphylococcus aureus [11])
CN1Cc2csc3c(C(=O)O)c(=O)c4cc(F)c(N5CCOC(CF)C5)c1c4n23 (configuration not stated),0.025 µg/mL,0.1 µg/mL,0.78 µg/mL,0.1 µg/mL,≤ 0.006 µg/mL,0.2 µg/mL,0.2 µg/mL,0.78 µg/mL,0.006 µg/mL,0.1 µg/mL,0.0125 µg/mL,0.05 µg/mL,1.9 mg/kg,0.2 µg/mL,–,–
CC1COc2c(N3CCN(C)CC3)c(F)cc3c(=O)c(C(=O)O)cn1c23 (configuration not stated) [OFLOXACIN],–,–,1.56 µg/mL,–,–,6.25 µg/mL,50 µg/mL,–,–,0.1 µg/mL,–,1.56 µg/mL,11.4 mg/kg,0.1 µg/mL,14.6 mg/kg,–
COCC1CN(c2c(F)cc3c(=O)c(C(=O)O)c4scc5n4c3c2N(C)C5)CCO1 (configuration not stated),0.05 µg/mL,0.2 µg/mL,3.13 µg/mL,0.2 µg/mL,–,0.39 µg/mL,0.78 µg/mL,3.13 µg/mL,0.0125 µg/mL,0.39 µg/mL,0.025 µg/mL,0.2 µg/mL,1.7 mg/kg,0.78 µg/mL,1.09 mg/kg,≤ 0.006 µg/mL
CN1Cc2csc3c(C(=O)O)c(=O)c4cc(F)c(N5CCOCC5)c1c4n23,0.025 µg/mL,0.1 µg/mL,0.39 µg/mL,0.1 µg/mL,< 0.006 µg/mL,0.2 µg/mL,0.2 µg/mL,0.39 µg/mL,0.006 µg/mL,0.1 µg/mL,0.006 µg/mL,0.05 µg/mL,> 12 mg/kg,0.05 µg/mL,–,–
CC1CN(c2c(F)cc3c(=O)c(C(=O)O)c4scc5n4c3c2N(C)C5)CCO1 (configuration not stated),0.0125 µg/mL,0.1 µg/mL,0.78 µg/mL,0.1 µg/mL,–,0.1 µg/mL,0.2 µg/mL,0.78 µg/mL,0.006 µg/mL,0.1 µg/mL,0.0125 µg/mL,0.05 µg/mL,3.5 mg/kg,0.39 µg/mL,–,≤ 0.006 µg/mL
CNCC1CN(c2c(F)cc3c(=O)c(C(=O)O)c4scc5n4c3c2N(C)C5)CCO1 (configuration not stated),0.1 µg/mL,0.2 µg/mL,3.13 µg/mL,0.78 µg/mL,–,–,–,3.13 µg/mL,0.05 µg/mL,0.2 µg/mL,0.025 µg/mL,0.2 µg/mL,–,1.56 µg/mL,–,–
CC1CN(c2c(F)cc3c(=O)c(C(=O)O)c4scc5n4c3c2N(C)C5)CC(C)O1 (configuration not stated),0.1 µg/mL,0.39 µg/mL,3.13 µg/mL,0.2 µg/mL,–,–,–,3.13 µg/mL,0.0125 µg/mL,0.39 µg/mL,0.0125 µg/mL,0.2 µg/mL,> 12 mg/kg,0.78 µg/mL,–,–
CN(C)CC1CN(c2c(F)cc3c(=O)c(C(=O)O)c4scc5n4c3c2N(C)C5)CCO1 (configuration not stated),0.05 µg/mL,0.39 µg/mL,6.25 µg/mL,0.2 µg/mL,–,–,–,6.25 µg/mL,0.025 µg/mL,0.2 µg/mL,0.025 µg/mL,0.1 µg/mL,4.8 mg/kg,0.39 µg/mL,–,–
CN1Cc2csc3c(C(=O)O)c(=O)c4cc(F)c(N5CCOC(CCl)C5)c1c4n23 (configuration not stated),0.0125 µg/mL,0.2 µg/mL,1.56 µg/mL,0.05 µg/mL,–,0.1 µg/mL,0.2 µg/mL,1.56 µg/mL,0.006 µg/mL,0.2 µg/mL,0.0125 µg/mL,0.05 µg/mL,–,0.39 µg/mL,–,< 0.006 µg/mL
CCC1CN(c2c(F)cc3c(=O)c(C(=O)O)c4scc5n4c3c2N(C)C5)CCO1 (configuration not stated),0.05 µg/mL,0.39 µg/mL,1.56 µg/mL,0.2 µg/mL,–,–,–,3.13 µg/mL,0.025 µg/mL,0.39 µg/mL,0.025 µg/mL,0.1 µg/mL,> 12 mg/kg,0.39 µg/mL,–,–
COC[C@@H]1CN(c2c(F)cc3c(=O)c(C(=O)O)c4scc5n4c3c2N(C)C5)CCO1,0.05 µg/mL,0.2 µg/mL,3.13 µg/mL,0.2 µg/mL,–,–,–,3.13 µg/mL,0.0125 µg/mL,0.39 µg/mL,0.025 µg/mL,0.2 µg/mL,–,0.78 µg/mL,0.82 mg/kg,–
COC[C@H]1CN(c2c(F)cc3c(=O)c(C(=O)O)c4scc5n4c3c2N(C)C5)CCO1,0.025 µg/mL,0.39 µg/mL,3.13 µg/mL,0.2 µg/mL,–,–,–,3.13 µg/mL,0.006 µg/mL,0.39 µg/mL,0.025 µg/mL,0.2 µg/mL,–,0.39 µg/mL,1.25 mg/kg,–
CN1Cc2csc3c(C(=O)O)c(=O)c4cc(F)c(N5CCOC(CO)C5)c1c4n23 (configuration not stated),0.05 µg/mL,0.1 µg/mL,1.56 µg/mL,0.2 µg/mL,–,0.39 µg/mL,0.78 µg/mL,1.56 µg/mL,0.006 µg/mL,0.1 µg/mL,0.0125 µg/mL,0.1 µg/mL,5.1 mg/kg,0.39 µg/mL,–,≤ 0.006 µg/mL
